Series [1] can be described thus: Cytotoxicity against human TZM-bl cells assessed as inhibition of cell growth. Format: cell-based. Put shortly: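 Uninfected TZM-bl cells exposed to test samples. CC50 is the concentration inhibiting cell growth by 50%.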
The nature of series [2]: Therapeutic index, ratio of CC50 for human TZM-bl cells to EC50 for HIV1 NL4-3. Format: cell-based. Conditions: read-out: Ratio CC50/EC50. Put shortly:
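TI calculated as CC50 (uninfected TZM-bl growth inhibition) divided by EC50 (NL4-3 replication inhibition in TZM-bl luciferase reporter assay).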

For series [3], the system named is Human immunodeficiency virus 1. Briefly: Antiviral activity against Human immunodeficiency virus 1 NL4-3 infected in human TZM-bl cells assessed as inhibition of viral replication after 48 hrs by luciferase reporter gene assay. Format: functional, organism-based. Conditions: Human immunodeficiency virus 1, NL4-3, TZM-bl. Put shortly:
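Single-round infection of TZM-bl cells with HIV-1 NL4-3 at 200 TCID50, mixed with test samples at eight four-fold serial dilutions in growth medium. After 48 h, medium is removed and luciferase reagent added. Luminescence is then read. EC50 is the concentration giving 50% reduction in RLU versus virus control wells, after background RLU subtraction.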

For orientation: CC50 means the concentration that lowers cell viability or growth by half. Usually EC50 stands for the concentration that produces a half-maximal response.

`CCc1cc(=O)c2ccc3c(c2o1)[C@@H](OC(=O)C12CCC(C)(C(=O)O1)C2(C)C)[C@@H](OC(=O)C12CCC(C)(C(=O)O1)C2(C)C)[C@H](C)S3` (stereo partly drawn): in series [1], the CC50 is 1840 nM. Also, the selectivity ratio in series [2] worked out at 48. Moreover, the EC50 in series [3] was determined as 38 nM.
The corresponding values for `CCc1cc(=O)c2ccc3c(c2o1)[C@@H](OC(=O)C12CCC(C)(C(=O)O1)C2(C)C)[C@@H](OC(=O)C12CCC(C)(C(=O)O1)C2(C)C)[C@H](C)O3` (stereo partly drawn) are 4550 nM, 153 and 30 nM.
Regarding `CCc1cc(=O)c2ccc3c(c2o1)[C@H](OC(=O)C12CCC(C)(C(=O)O1)C2(C)C)[C@H](OC(=O)C12CCC(C)(C(=O)O1)C2(C)C)[C@@H](C)S3` (stereo partly drawn), the CC50 in series [1] was found to be 3830 nM. For the same compound, the selectivity ratio in series [2] was found to be 20.8. Besides, the EC50 in series [3] was 184 nM.
Take `CCc1cc(=O)c2ccc3c(c2o1)[C@@H](OC(=O)C12CCC(C)(C(=O)O1)C2(C)C)[C@@H](OC(=O)C12CCC(C)(C(=O)O1)C2(C)C)C(C)(C)O3` (stereo partly drawn): the selectivity ratio in series [2] was found to be 119.
On to `CCc1cc(=O)c2ccc3c(c2o1)[C@@H](OC(=O)C12CCC(C)(C(=O)O1)C2(C)C)[C@@H](OC(=O)C12CCC(C)(C(=O)O1)C2(C)C)C(C)(C)S3` (stereo partly drawn), for which the CC50 in series [1] turned out to be 5400 nM. Also, the selectivity ratio in series [2] came to 100. Also, in series [3], the EC50 was determined as 54 nM.
For the compound `Cc1cc(=O)oc2c3c(ccc12)SC(C)(C)[C@H](OC(=O)[C@@]12CC[C@@](C)(C(=O)O1)C2(C)C)[C@@H]3OC(=O)[C@@]12CC[C@@](C)(C(=O)O1)C2(C)C`, the selectivity ratio in series [2] is above 238. In addition, the EC50 in series [3] amounted to 128 nM.
Take `Cc1cc(=O)oc2c3c(ccc12)SC(C)(C)[C@@H](OC(=O)[C@@]12CC[C@@](C)(C(=O)O1)C2(C)C)[C@H]3OC(=O)[C@@]12CC[C@@](C)(C(=O)O1)C2(C)C`: the 50% cytotoxic concentration (CC50) in series [1] is above 30600 nM. Besides, the selectivity ratio in series [2] was above 3.6. For the same compound, the EC50 in series [3] was 8590 nM.

The values above are taken from ChEMBL document CHEMBL1833958, “Anti-AIDS agents 87. New bio-isosteric dicamphanoyl-dihydropyranochromone (DCP) and dicamphanoyl-khellactone (DCK) analogues with potent anti-HIV activity” (Bioorg Med Chem Lett, 2011).
